This passage reports IC50 and Ki results from ChEMBL document CHEMBL1154588, “Evaluation of triazolamers as active site inhibitors of HIV-1 protease” (Bioorg Med Chem Lett, 2009).

The target in this assay is Protease (Human immunodeficiency virus 1, UniProt Q9YQ12). Kind of assay: Inhibition of HIV1 protease by FRET-based assay. The method in brief: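 HIV-1 protease activity was read out by a FRET-based protease assay, following a previously described method. Triazolamer solutions were made up in 10% DMSO in aqueous buffer for the assay.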
Sequence of Protease (Q9YQ12 whole entry): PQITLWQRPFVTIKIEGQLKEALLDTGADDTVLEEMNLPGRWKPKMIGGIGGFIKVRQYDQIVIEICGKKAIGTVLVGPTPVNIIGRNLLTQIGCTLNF

In the case of `CC(C)[C@@H](c1cn([C@@H](Cc2ccccc2)c2cn([C@@H](Cc3ccccc3)c3cn([C@H](c4cn([C@H](C)c5ccccc5)nn4)C(C)C)nn3)nn2)nn1)n1cc(CCc2ccccc2)nn1`, the IC50 (as a rule, the concentration that inhibits the measured activity by half) is 101 µM.

`C[C@H](c1ccccc1)n1cc([C@H](Cc2ccccc2)n2cc([C@H](Cc3ccccc3)n3cc([C@@H](N)Cc4ccccc4)nn3)nn2)nn1` had a concentration for half-maximal inhibition (IC50) of 78 µM.

`CC(C)[C@H](N)c1cn([C@@H](Cc2ccccc2)c2cn([C@@H](Cc3ccccc3)c3cn([C@H](C)c4ccccc4)nn3)nn2)nn1` had an IC50 of 129 µM.

Turning to `CNC(=O)[C@H](C(C)C)n1cc([C@H](Cc2ccccc2)n2cc([C@H](Cc3ccccc3)n3cc([C@@H](N)C(C)C)nn3)nn2)nn1`, the IC50 was > 500 µM; the inhibitory constant (Ki) (usually the dissociation constant of the complex between target and ligand, obtained from inhibition or displacement) is 500 µM.

With `C[C@H](c1ccccc1)n1cc([C@H](Cc2ccccc2)n2cc([C@H](Cc3ccccc3)n3cc([C@H](Cc4ccccc4)n4cc([C@@H](N)Cc5ccccc5)nn4)nn3)nn2)nn1`, the 50% inhibitory concentration (IC50) worked out at 29 µM and the inhibition constant (Ki) is 25 µM.

`CNC(=O)[C@H](Cc1ccccc1)n1cc([C@H](Cc2ccccc2)n2cc([C@H](Cc3ccccc3)n3cc([C@H](Cc4ccccc4)n4cc([C@@H](N)Cc5ccccc5)nn4)nn3)nn2)nn1` yielded an IC50 of 72 µM.

In turn, `CC(C)[C@H](N)c1cn([C@@H](Cc2ccccc2)c2cn([C@@H](Cc3ccccc3)c3cn([C@H](c4cn([C@H](C)c5ccccc5)nn4)C(C)C)nn3)nn2)nn1` showed an IC50 of 60 µM.

For `CC(C)[C@H](N)c1cn([C@H](c2cn([C@@H](Cc3ccccc3)c3cn([C@H](c4cn([C@H](C)c5ccccc5)nn4)C(C)C)nn3)nn2)C(C)C)nn1`, the IC50 was 131 µM.

With `NCCNC(=O)[C@H](Cc1ccccc1)n1cc([C@H](Cc2ccccc2)n2cc([C@H](Cc3ccccc3)n3cc([C@H](Cc4ccccc4)n4cc([C@@H](N)Cc5ccccc5)nn4)nn3)nn2)nn1`, the half-inhibitory concentration (IC50) was found to be 25 µM and the Ki was 25 µM.

In the case of `CNC(=O)[C@H](C(C)C)n1cc([C@H](Cc2ccccc2)n2cc([C@H](Cc3ccccc3)n3cc([C@H](C)N)nn3)nn2)nn1`, the IC50 is > 500 µM and the Ki stood at 500 µM.
